Experimental data taken from ChEMBL document CHEMBL4411337, “2-Aminothiazole Derivatives as Selective Allosteric Modulators of the Protein Kinase CK2. 1. Identification of an Allosteric Binding Site” (J Med Chem, 2019).
pIC50, pKi: −log10 of the molar value. The source made the active and inactive calls. The rule behind the calls is not given here.

Columns and labels:
[1] = biological target: T1, Casein kinase II subunit alpha (Homo sapiens, UniProt P68400); experiment: Inhibition of recombinant human GST-tagged CK2alpha at 10 uM in presence of ATP by radiometric kinase assay relative to control
Method in brief: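 Radiometric assay of CK2α with 100 μM ATP. Single-concentration percent inhibition at 10 μM relative to control. Values are the mean of ≥2 experiments.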
Target sequence in this assay (P68400 whole entry, looked up): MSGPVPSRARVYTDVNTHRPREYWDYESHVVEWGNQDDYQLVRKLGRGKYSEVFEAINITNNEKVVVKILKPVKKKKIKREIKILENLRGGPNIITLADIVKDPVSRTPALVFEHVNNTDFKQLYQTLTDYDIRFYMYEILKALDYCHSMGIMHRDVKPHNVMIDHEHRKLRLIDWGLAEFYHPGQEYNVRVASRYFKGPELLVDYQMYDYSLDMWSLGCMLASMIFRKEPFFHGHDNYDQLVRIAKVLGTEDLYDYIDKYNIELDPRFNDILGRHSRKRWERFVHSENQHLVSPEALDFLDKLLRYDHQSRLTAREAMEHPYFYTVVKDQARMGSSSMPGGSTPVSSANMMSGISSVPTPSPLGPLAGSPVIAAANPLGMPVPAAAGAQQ

[2] = biological target: Activin receptor type-1 (Homo sapiens) (UniProt Q04771); experiment: Inhibition of ALK2 (unknown origin) assessed as residual activity at 50 uM relative to control
Method in brief: (§1)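 Selectivity profiling against a panel of 44 human kinases. For each kinase, ATP was set to that kinase's Km. Values are residual activity in duplicate assays.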

[3] = biological target: Ephrin type-A receptor 4 (Homo sapiens) (UniProt P54764); experiment: Inhibition of EPHA4 (unknown origin) assessed as residual activity at 50 uM relative to control; method in brief: as §1
[4] = biological target: MAP kinase-interacting serine/threonine-protein kinase 1 (Homo sapiens) (UniProt Q9BUB5); experiment: Inhibition of MNK1 (unknown origin) assessed as residual activity at 50 uM relative to control; method in brief: as §1
[5] = biological target: Tyrosine-protein kinase ABL1 (Homo sapiens) (UniProt P00519); experiment: Inhibition of ABL (unknown origin) assessed as residual activity at 50 uM relative to control; method in brief: as §1
[6] = biological target: Dual specificity tyrosine-phosphorylation-regulated kinase 1A (Homo sapiens) (UniProt Q13627); experiment: Inhibition of DYRK1A (unknown origin) assessed as residual activity at 50 uM relative to control; method in brief: as §1
[7] = biological target: Cyclin-dependent kinase 1/cyclin B1 (Homo sapiens) (UniProt P06493+P14635); experiment: Inhibition of CDK1/cyclin B (unknown origin) assessed as residual activity at 50 uM relative to control; assay type: protein-complex assay; method in brief: as §1
[8] = biological target: Mast/stem cell growth factor receptor Kit (Homo sapiens) (UniProt P10721); experiment: Inhibition of cKIT (unknown origin) assessed as residual activity at 50 uM relative to control
Method in brief: (§2)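 Profiling panel of 44 human kinases. ATP set to each kinase's Km. Run in duplicate; duplicates within 15–17% of each other.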

[9] = biological target: Myosin light chain kinase 2, skeletal/cardiac muscle (Homo sapiens) (UniProt Q9H1R3); experiment: Inhibition of MLCK2 (unknown origin) assessed as residual activity at 50 uM relative to control; method in brief: as §1
[10] = biological target: Receptor-interacting serine/threonine-protein kinase 2 (Homo sapiens) (UniProt O43353); experiment: Inhibition of RIPK2 (unknown origin) assessed as residual activity at 50 uM relative to control; method in brief: as §2
[11] = biological target: Dual specificity protein kinase CLK4 (Homo sapiens) (UniProt Q9HAZ1); experiment: Inhibition of CLK4 (unknown origin) assessed as residual activity at 50 uM relative to control; method in brief: as §1
[12] = biological target: Tyrosine-protein kinase JAK2 (Homo sapiens) (UniProt O60674); experiment: Inhibition of JAK2 (unknown origin) assessed as residual activity at 50 uM relative to control; method in brief: as §1
[13] = biological target: Protein kinase C alpha type (Homo sapiens) (UniProt P17252); experiment: Inhibition of PKCalpha (unknown origin) assessed as residual activity at 50 uM relative to control; method in brief: as §2
[14] = biological target: Serine/threonine-protein kinase haspin (Homo sapiens) (UniProt Q8TF76); experiment: Inhibition of haspin (unknown origin) assessed as residual activity at 50 uM relative to control; method in brief: as §2
[15] = biological target: Serine/threonine-protein kinase TBK1 (Homo sapiens) (UniProt Q9UHD2); experiment: Inhibition of TBK1 (unknown origin) assessed as residual activity at 50 uM relative to control; method in brief: as §2
[16] = biological target: Epidermal growth factor receptor (Homo sapiens) (UniProt P00533); experiment: Inhibition of EGFR (unknown origin) assessed as residual activity at 50 uM relative to control; method in brief: as §1
[17] = biological target: Serine/threonine-protein kinase Chk2 (Homo sapiens) (UniProt O96017); experiment: Inhibition of CHK2 (unknown origin) assessed as residual activity at 50 uM relative to control; method in brief: as §1
[18] = biological target: Homeodomain-interacting protein kinase 2 (Homo sapiens) (UniProt Q9H2X6); experiment: Inhibition of HIPK2 (unknown origin) assessed as residual activity at 50 uM relative to control; method in brief: as §1
[19] = biological target: Dual specificity protein kinase CLK1 (Homo sapiens) (UniProt P49759); experiment: Inhibition of CLK1 (unknown origin) assessed as residual activity at 50 uM relative to control; method in brief: as §1
[20] = biological target: Casein kinase I isoform gamma-1 (Homo sapiens) (UniProt Q9HCP0); experiment: Inhibition of CK1gamma1 (unknown origin) assessed as residual activity at 50 uM relative to control; method in brief: as §1
[21] = biological target: Rho-associated protein kinase 1 (Homo sapiens) (UniProt Q13464); experiment: Inhibition of ROCK1 (unknown origin) assessed as residual activity at 50 uM relative to control; method in brief: as §2
[22] = biological target: Muscle, skeletal receptor tyrosine-protein kinase (Homo sapiens) (UniProt O15146); experiment: Inhibition of MUSK (unknown origin) assessed as residual activity at 50 uM relative to control; method in brief: as §1
[23] = biological target: Cyclin-dependent kinase 2/cyclin E1 (Homo sapiens) (UniProt P24864+P24941); experiment: Inhibition of CDK2/cyclin E (unknown origin) assessed as residual activity at 50 uM relative to control; assay type: protein-complex assay; method in brief: as §1
[24] = biological target: Dual specificity mitogen-activated protein kinase kinase 1 (Homo sapiens) (UniProt Q02750); experiment: Inhibition of MEK1 (unknown origin) assessed as residual activity at 50 uM relative to control; method in brief: as §1
[25] = biological target: Platelet-derived growth factor receptor alpha (Homo sapiens) (UniProt P16234); experiment: Inhibition of PDGFRalpha (unknown origin) assessed as residual activity at 50 uM relative to control; method in brief: as §1
[26] = biological target: Dual specificity protein kinase CLK2 (Homo sapiens) (UniProt P49760); experiment: Inhibition of CLK2 (unknown origin) assessed as residual activity at 50 uM relative to control; method in brief: as §1
[27] = biological target: Dual specificity protein kinase CLK3 (Homo sapiens) (UniProt P49761); experiment: Inhibition of CLK3 (unknown origin) assessed as residual activity at 50 uM relative to control; method in brief: as §1
[28] = biological target: Homeodomain-interacting protein kinase 3 (Homo sapiens) (UniProt Q9H422); experiment: Inhibition of HIPK3 (unknown origin) assessed as residual activity at 50 uM relative to control; method in brief: as §1
[29] = biological target: Death-associated protein kinase 3 (Homo sapiens) (UniProt O43293); experiment: Inhibition of DAPK3 (unknown origin) assessed as residual activity at 50 uM relative to control; method in brief: as §1
[30] = biological target: Glycogen synthase kinase-3 beta (Homo sapiens) (UniProt P49841); experiment: Inhibition of GSK3beta (unknown origin) assessed as residual activity at 50 uM relative to control; method in brief: as §1
[31] = biological target: Serine/threonine-protein kinase pim-1 (Homo sapiens) (UniProt P11309); experiment: Inhibition of PIM1 (unknown origin) assessed as residual activity at 50 uM relative to control; method in brief: as §1
[32] = biological target: T1, Casein kinase II subunit alpha; experiment: Mixed-type inhibition of recombinant human GST-tagged CK2alpha in presence of ATP by Lineweaver-Burk plot analysis
Target sequence in this assay (P68400 whole entry): as the sequence (P68400 whole entry, looked up) above

[33] = biological target: T1, Casein kinase II subunit alpha; experiment: Binding affinity to CK2alpha (unknown origin) at 500 uM in presence of kinase inhibitor CX-4945 by STD-based NMR spectroscopy
Method in brief: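 STD NMR at 600 MHz and 293 K in PBS pH 7.3 with 10 mM NaCl, 2 mM MgCl2 and 10% D2O. […] On-resonance protein saturation was at 0.6 ppm for 2 s. STD factors were normalized so the highest STD factor is 100%.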
Target sequence in this assay (P68400 whole entry, looked up): as above

[34] = biological target: T1, Casein kinase II subunit alpha; experiment: Competitive binding affinity to CK2alpha (1 to 335 residues) (unknown origin) at 10 uM in presence of IP6 by nESI-MS analysis
Method in brief: (§3)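 Native nESI-MS of CK2α residues 1–335 (10 μM) after buffer exchange into 0.50 M ammonium acetate pH 8.5 with 5% (v/v) DMSO. […] Capillary was 1.6–2.0 kV, cone 30–90 V, collision 10 V, source 20 °C; CsI calibration. Ligand binding was read from the charge-state spectra.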
Target sequence in this assay (P68400 whole entry, looked up): as above

[35] = Solubility of the compound in water; assay type: physicochemical; conditions: buffer
[36] = biological target: T1, Casein kinase II subunit alpha; experiment: Non-ATP competitive binding affinity to GST-tagged CK2alpha (unknown origin) assessed as melting temperature at 50 uM by temperature-dependent circular dichroism (reference value: […] degC)
Target sequence in this assay (P68400 whole entry, looked up): as above

[37] = biological target: T1, Casein kinase II subunit alpha; experiment: Competitive binding affinity to CK2alpha (1 to 335 residues) (unknown origin) at 10 uM in presence of IP6 by nESI-MS analysis
Target sequence in this assay (P68400 whole entry, looked up): as above

[38] = biological target: T1, Casein kinase II subunit alpha; experiment: Competitive binding affinity to CK2alpha (1 to 335 residues) (unknown origin) at 10 uM by native mass spectrometry; method in brief: as §3
Target sequence in this assay (P68400 whole entry, looked up): as above

[39] = biological target: T1, Casein kinase II subunit alpha; experiment: Inhibition of recombinant human GST-tagged CK2alpha in presence of ATP by radiometric kinase assay
Target sequence in this assay (P68400 whole entry): as the sequence (P68400 whole entry, looked up) above

[40] = biological target: T1, Casein kinase II subunit alpha; experiment: Competitive binding affinity to CK2alpha (1 to 335 residues) (unknown origin) at 10 uM in presence of IP6 by native mass spectrometry; method in brief: as §3
[41] = biological target: T1, Casein kinase II subunit alpha; experiment: Inhibition of recombinant human GST-tagged CK2alpha at 15 uM in presence of varying ATP levels by radiometric kinase assay
[42] = biological target: T1, Casein kinase II subunit alpha; experiment: Inhibition of recombinant human GST-tagged CK2alpha at 15 uM in presence of varying substrate levels by radiometric kinase assay
[43] = biological target: Casein kinase II alpha/beta (Homo sapiens) (UniProt P67870+P68400); experiment: Inhibition of recombinant human GST-tagged CK2alpha2/CK2beta2 at 15 uM in presence of ATP by radiometric kinase assay; assay type: protein-complex assay

Death-associated protein kinase 3 (Homo sapiens), sequence (O43293 whole entry, looked up): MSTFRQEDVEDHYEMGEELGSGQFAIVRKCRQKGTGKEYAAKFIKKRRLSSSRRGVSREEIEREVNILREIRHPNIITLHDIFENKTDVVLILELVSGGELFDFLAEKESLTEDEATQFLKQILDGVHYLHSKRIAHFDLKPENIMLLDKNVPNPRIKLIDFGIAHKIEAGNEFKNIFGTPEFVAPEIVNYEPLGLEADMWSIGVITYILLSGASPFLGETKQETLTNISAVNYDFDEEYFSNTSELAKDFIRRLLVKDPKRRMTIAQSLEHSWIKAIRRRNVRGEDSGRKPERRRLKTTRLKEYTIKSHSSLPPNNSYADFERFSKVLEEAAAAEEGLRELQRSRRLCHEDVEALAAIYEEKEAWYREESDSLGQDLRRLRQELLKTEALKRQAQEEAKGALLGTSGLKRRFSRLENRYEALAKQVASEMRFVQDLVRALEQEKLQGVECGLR
Rho-associated protein kinase 1 (Homo sapiens), sequence (Q13464 2-1354 limits assumed): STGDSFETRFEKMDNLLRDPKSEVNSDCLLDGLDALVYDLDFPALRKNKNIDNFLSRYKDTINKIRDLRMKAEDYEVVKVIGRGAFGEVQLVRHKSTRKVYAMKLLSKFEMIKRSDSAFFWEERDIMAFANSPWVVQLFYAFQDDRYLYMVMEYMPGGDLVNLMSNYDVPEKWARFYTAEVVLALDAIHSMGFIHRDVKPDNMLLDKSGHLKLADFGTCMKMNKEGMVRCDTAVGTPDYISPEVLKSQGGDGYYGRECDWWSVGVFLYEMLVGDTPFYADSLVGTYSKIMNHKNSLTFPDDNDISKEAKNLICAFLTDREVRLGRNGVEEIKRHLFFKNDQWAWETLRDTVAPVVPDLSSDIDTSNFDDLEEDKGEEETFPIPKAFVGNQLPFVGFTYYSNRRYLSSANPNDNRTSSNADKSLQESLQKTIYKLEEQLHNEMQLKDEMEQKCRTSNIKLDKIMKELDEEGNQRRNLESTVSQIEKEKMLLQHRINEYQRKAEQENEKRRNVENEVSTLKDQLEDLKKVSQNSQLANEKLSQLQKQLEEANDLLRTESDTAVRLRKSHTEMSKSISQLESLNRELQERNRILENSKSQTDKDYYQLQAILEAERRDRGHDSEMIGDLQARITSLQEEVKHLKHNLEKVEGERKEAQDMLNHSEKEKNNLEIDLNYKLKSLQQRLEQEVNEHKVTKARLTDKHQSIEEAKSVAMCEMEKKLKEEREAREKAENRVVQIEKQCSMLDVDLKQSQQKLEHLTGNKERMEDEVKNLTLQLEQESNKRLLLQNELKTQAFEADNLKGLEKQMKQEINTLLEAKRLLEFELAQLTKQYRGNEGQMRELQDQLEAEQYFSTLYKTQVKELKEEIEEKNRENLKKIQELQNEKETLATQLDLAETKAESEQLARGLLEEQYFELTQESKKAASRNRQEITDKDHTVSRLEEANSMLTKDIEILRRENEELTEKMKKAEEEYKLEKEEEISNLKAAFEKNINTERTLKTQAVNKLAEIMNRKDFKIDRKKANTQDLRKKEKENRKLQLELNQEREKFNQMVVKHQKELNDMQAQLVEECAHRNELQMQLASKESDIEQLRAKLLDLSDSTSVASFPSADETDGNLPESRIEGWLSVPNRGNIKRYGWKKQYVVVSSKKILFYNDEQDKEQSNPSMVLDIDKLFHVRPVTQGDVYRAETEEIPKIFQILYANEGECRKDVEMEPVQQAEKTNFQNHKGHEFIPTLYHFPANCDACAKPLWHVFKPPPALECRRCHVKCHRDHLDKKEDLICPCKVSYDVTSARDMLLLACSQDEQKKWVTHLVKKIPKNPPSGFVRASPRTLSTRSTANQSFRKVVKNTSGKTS
Dual specificity protein kinase CLK4 (Homo sapiens), sequence (Q9HAZ1 whole entry, looked up): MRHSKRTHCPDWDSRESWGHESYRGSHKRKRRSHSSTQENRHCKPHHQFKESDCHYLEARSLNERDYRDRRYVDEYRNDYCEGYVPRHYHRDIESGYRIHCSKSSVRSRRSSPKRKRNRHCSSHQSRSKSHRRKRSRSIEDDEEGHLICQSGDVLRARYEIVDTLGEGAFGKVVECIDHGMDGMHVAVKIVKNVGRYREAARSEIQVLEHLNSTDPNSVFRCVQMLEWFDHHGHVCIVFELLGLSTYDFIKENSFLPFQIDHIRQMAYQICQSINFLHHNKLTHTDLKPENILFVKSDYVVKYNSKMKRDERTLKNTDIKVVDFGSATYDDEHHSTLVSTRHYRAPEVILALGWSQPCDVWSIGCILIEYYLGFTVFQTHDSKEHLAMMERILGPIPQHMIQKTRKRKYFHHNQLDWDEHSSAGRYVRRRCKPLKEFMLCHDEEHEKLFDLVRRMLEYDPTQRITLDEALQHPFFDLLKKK
Epidermal growth factor receptor (Homo sapiens), sequence (P00533 whole entry): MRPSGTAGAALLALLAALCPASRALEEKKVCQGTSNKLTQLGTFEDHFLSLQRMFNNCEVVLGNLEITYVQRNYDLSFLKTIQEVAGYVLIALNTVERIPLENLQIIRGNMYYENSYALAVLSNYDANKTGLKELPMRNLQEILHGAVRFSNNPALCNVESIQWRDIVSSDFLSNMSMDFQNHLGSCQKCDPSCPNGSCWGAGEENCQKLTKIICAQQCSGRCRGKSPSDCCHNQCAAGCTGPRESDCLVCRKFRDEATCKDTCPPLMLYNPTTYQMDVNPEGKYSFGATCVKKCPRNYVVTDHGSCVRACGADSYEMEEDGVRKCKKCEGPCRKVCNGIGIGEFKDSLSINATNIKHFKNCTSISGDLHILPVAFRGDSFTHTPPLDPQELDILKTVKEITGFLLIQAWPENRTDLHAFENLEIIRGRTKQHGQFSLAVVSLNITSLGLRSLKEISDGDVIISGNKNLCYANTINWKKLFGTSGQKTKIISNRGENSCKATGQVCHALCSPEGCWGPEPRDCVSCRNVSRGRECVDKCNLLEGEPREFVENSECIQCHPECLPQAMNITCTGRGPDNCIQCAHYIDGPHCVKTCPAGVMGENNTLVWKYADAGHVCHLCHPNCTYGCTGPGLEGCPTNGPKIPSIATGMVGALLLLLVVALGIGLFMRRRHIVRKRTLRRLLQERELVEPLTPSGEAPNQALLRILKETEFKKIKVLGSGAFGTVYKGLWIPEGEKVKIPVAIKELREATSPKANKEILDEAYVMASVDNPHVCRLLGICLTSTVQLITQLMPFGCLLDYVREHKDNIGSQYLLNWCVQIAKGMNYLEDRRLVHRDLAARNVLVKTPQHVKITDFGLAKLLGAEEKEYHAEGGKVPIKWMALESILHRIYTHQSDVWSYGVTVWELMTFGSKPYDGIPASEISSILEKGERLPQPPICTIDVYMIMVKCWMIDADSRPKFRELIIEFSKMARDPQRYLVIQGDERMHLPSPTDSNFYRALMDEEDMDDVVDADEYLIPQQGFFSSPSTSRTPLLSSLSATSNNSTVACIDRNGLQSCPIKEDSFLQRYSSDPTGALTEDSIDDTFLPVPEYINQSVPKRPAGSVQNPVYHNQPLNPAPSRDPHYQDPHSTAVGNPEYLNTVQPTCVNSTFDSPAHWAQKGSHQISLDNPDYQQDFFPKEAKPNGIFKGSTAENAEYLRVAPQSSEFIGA
Receptor-interacting serine/threonine-protein kinase 2 (Homo sapiens), sequence (O43353 whole entry): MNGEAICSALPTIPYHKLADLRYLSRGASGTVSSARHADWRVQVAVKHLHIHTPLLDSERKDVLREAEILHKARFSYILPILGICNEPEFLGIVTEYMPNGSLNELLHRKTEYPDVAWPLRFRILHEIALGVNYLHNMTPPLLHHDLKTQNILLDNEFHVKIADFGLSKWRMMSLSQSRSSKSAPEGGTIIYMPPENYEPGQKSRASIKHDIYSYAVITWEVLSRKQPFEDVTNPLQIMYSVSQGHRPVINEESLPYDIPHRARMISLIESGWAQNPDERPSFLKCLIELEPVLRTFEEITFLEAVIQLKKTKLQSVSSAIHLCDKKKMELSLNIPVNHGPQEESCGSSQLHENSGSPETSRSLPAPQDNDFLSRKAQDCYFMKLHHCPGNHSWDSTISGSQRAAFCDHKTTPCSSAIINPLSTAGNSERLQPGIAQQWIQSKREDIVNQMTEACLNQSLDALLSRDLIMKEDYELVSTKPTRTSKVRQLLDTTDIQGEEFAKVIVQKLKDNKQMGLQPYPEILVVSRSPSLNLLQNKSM

O=[N+]([O-])c1cccc(-c2csc(Nc3ccccc3)n2)c1
inhibition [1]: 27%

O=C(O)c1ccc(Nc2nc(-c3cccc(Br)c3)cs2)cc1
Activity [2]: 34% | Activity [3]: 27% | Activity [4]: 101% | Activity [5]: 69% | Activity [6]: 79% | Activity [7]: 78% | Activity [8]: 116% | Activity [9]: 39% | Activity [10]: 86% | Activity [11]: 39% | Activity [12]: 98% | Activity [13]: 92% | Activity [14]: 55% | Activity [15]: 75% | Activity [16]: 106% | Activity [17]: 72% | Activity [18]: 57% | Activity [19]: 80% | Activity [20]: 31% | Activity [21]: 107% | Activity [22]: 90% | Activity [23]: 107% | Activity [24]: 95% | Activity [25]: 102% | Activity [26]: 67% | Activity [27]: 86% | Activity [28]: 82% | Activity [29]: 104% | Activity [30]: 29% | Activity [31]: 57%

O=C(O)c1ccc(Nc2nc(-c3ccccc3)cs2)cc1
pKi [32]: 5.96 | Activity [33]: Active | Activity [34]: Active | solubility [35]: Soluble | Tm [36]: 50.3 °C | Activity [37]: Active | Activity [38]: Active | pIC50 [39]: 5.05 | Activity [40]: inactive

O=C(O)c1cccc(Nc2nc(-c3cccc([N+](=O)[O-])c3)cs2)c1
inhibition [41]: Active | inhibition [42]: Active | pIC50 [39]: 4.56 | inhibition [43]: Active

O=C(O)c1ccc(Nc2nccs2)cc1
inhibition [1]: 0%

O=C(O)c1ccc(Nc2nc(-c3ccccn3)cs2)cc1
solubility [35]: Soluble

COC(=O)c1ccc(Nc2nc(-c3cccc([N+](=O)[O-])c3)cs2)cc1
inhibition [1]: 9%
